pIC50: −log10 of the molar value.
How the values were obtained:
Format in all cases: functional, cell-based
[1] = system: L1210; assay: Tested for inhibitory activity against murine cell line […], a strain resistant to doxorubicin using MTT assay.; conditions: Mus musculus
In short: (§1)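 Murine L1210 leukaemia cells were tested as a drug-sensitive strain and as a multiple drug-resistant strain that is P-glycoprotein positive. Growth inhibition in both strains was read by MTT assay.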

[2] = system: L1210; assay: Tested for inhibitory activity against murine cell line […], a strain sensitive to doxorubicin using MTT assay.; conditions: Mus musculus; in short: as §1
[3] = system: MCF7; assay: Tested for inhibitory activity against human tumor cell line D40, a strain resistant to doxorubicin of breast carcinoma using sulforhodamine B assay.
[4] = system: MCF7; assay: Tested for inhibitory activity against human tumor cell line MCF7, a strain resistant to mitoxantrone of breast carcinoma using sulforhodamine B assay.
[5] = system: MCF7; assay: Tested for inhibitory activity against human tumor cell line MCF7, a strain sensitive to doxorubicin of breast carcinoma using sulforhodamine B assay.
[6] = system: UACC-375; assay: Tested for inhibitory activity against human tumor cell line UA375 of melanoma using sulforhodamine B assay.
[7] = system: WiDr; assay: Tested for inhibitory activity against a multi drug resistant (MDR) strain of human colon carcinoma WiDr using sulforhodamine B assay (it is MRP positive but non-P-glycoprotein).
[8] = system: WiDr; assay: Tested for inhibitory activity against a sensitive strain of human colon carcinoma WiDr using sulforhodamine B assay (it is MRP positive but non-P-glycoprotein).
[9] = Tested for inhibitory activity against human tumor cell line A549 (a non small, drug resistant cell line that does not produce P-glycoprotein) of lung carcinoma using sulforhodamine B assay.
[10] = system: OVCAR-3; assay: Tested for inhibitory activity against human tumor cell line OVCAR-3, a resistant ovarian carcinoma using sulforhodamine B assay.
[11] = system: L1210; assay: Tested for inhibitory activity against murine cell line […] leukemia, a strain resistant to doxorubicin using MTT assay.; conditions: Mus musculus; in short: as §1
[12] = system: L1210; assay: Tested for inhibitory activity against murine cell line […] leukemia, a strain sensitive to doxorubicin using MTT assay.; conditions: Mus musculus; in short: as §1
[13] = system: OVCAR-3; assay: Tested for inhibitory activity against human tumor cell line OVCAR-3 a resistant ovarian carcinoma using sulforhodamine B assay.

CN(C)CCN1C(=O)c2cccc3c2c(cc2c(N)cccc23)C1=O
pIC50 [1]: 7.27 | pIC50 [2]: 7.27 | pIC50 [3]: 6.23 | pIC50 [4]: 6.26 | pIC50 [5]: 6.26 | pIC50 [6]: 5.97 | pIC50 [7]: 6.28 | pIC50 [8]: 6.55 | pIC50 [9]: 6.55 | pIC50 [10]: 6.27

COc1cccc2c1cc1c3c(cccc32)C(=O)N(CCN(C)C)C1=O
pIC50 [1]: 5.81 | pIC50 [2]: 6.28 | pIC50 [3]: 6.09 | pIC50 [4]: 6.05 | pIC50 [5]: 6.07 | pIC50 [6]: 6.28 | pIC50 [7]: 5.89 | pIC50 [8]: 6.05 | pIC50 [9]: 6.06 | pIC50 [10]: 7.70

CN(C)CCN1C(=O)c2cccc3c2c(cc2ccccc23)C1=O
pIC50 [1]: 6.78 | pIC50 [2]: 6.71 | pIC50 [3]: 6.30 | pIC50 [4]: 6.55 | pIC50 [5]: 6.66 | pIC50 [6]: 6.25 | pIC50 [7]: 6.38 | pIC50 [8]: 6.62 | pIC50 [9]: 6.66 | pIC50 [10]: 6.25

CN(C)CCN1C(=O)c2cc(NC(=O)C(C)(C)C)cc3cc4c(c(c23)C1=O)CCCC4
pIC50 [1]: 5.82 | pIC50 [2]: 6.01 | pIC50 [3]: 5.89 | pIC50 [4]: 6.00 | pIC50 [5]: 5.77 | pIC50 [6]: 5.37 | pIC50 [7]: 5.82 | pIC50 [8]: 5.92 | pIC50 [9]: 6.07 | pIC50 [10]: 5.37

CN(C)CCN1C(=O)c2cccc3c2c(cc2cccc(O)c23)C1=O
pIC50 [1]: 6.27 | pIC50 [2]: 6.27 | pIC50 [3]: 6.17 | pIC50 [4]: 6.41 | pIC50 [5]: 6.20 | pIC50 [6]: 6.39 | pIC50 [7]: 5.64 | pIC50 [8]: 6.59 | pIC50 [9]: 6.80 | pIC50 [10]: 6.17

CN(C)CCN1C(=O)c2cccc3c2c(cc2c(O)cccc23)C1=O
pIC50 [1]: 5.87 | pIC50 [2]: 6.09 | pIC50 [3]: 6.25 | pIC50 [4]: 6.47 | pIC50 [5]: 6.20 | pIC50 [6]: 6.27 | pIC50 [7]: 6.30 | pIC50 [8]: 6.49 | pIC50 [9]: 6.38 | pIC50 [10]: 6.09

CN(C)CCN1C(=O)c2cc3cccnc3c3ccc(N)c(c23)C1=O
pIC50 [1]: 6.73 | pIC50 [2]: 6.63 | pIC50 [3]: 6.51 | pIC50 [4]: 6.51 | pIC50 [5]: 6.57 | pIC50 [6]: 6.93 | pIC50 [7]: 6.68 | pIC50 [8]: 6.80 | pIC50 [9]: 6.77 | pIC50 [10]: 6.33

CN(C)CCN1C(=O)c2cccc3cc4c(c(c23)C1=O)CCCC4
pIC50 [1]: 8.10 | pIC50 [2]: 7.96 | pIC50 [3]: 6.64 | pIC50 [4]: 6.82 | pIC50 [5]: 7.00 | pIC50 [6]: 6.65 | pIC50 [7]: 6.66 | pIC50 [8]: 6.89 | pIC50 [9]: 7.74 | pIC50 [10]: 7.15

CN(C)CCN1C(=O)c2cccc3c2c(cc2cccc(Cl)c23)C1=O
pIC50 [1]: 6.64 | pIC50 [2]: 6.59 | pIC50 [3]: 6.54 | pIC50 [4]: 6.82 | pIC50 [5]: 6.80 | pIC50 [6]: 6.75 | pIC50 [7]: 6.42 | pIC50 [8]: 6.66 | pIC50 [9]: 7.35 | pIC50 [10]: 6.41

CN(C)CCN1C(=O)c2cccc3c2c(cc2ncccc23)C1=O
pIC50 [11]: 6.44 | pIC50 [12]: 6.31 | pIC50 [3]: 6.49 | pIC50 [4]: 6.64 | pIC50 [5]: 6.77 | pIC50 [6]: 6.21 | pIC50 [7]: 6.59 | pIC50 [8]: 6.96 | pIC50 [9]: 7.49 | pIC50 [13]: 6.01

CC(=O)Nc1ccc2cc3c(c4c2c1C(=O)N(CCN(C)C)C4=O)CCCC3
pIC50 [1]: 7.44 | pIC50 [2]: 7.22 | pIC50 [3]: 6.89 | pIC50 [4]: 7.40 | pIC50 [5]: 7.40 | pIC50 [6]: 6.88 | pIC50 [7]: 6.62 | pIC50 [8]: 7.51 | pIC50 [9]: 7.49 | pIC50 [10]: 7.32

CN(C)CCN1C(=O)c2cccc3c2c(cc2cccc(N)c23)C1=O
pIC50 [1]: 7.30 | pIC50 [2]: 7.27 | pIC50 [3]: 6.54 | pIC50 [4]: 6.82 | pIC50 [5]: 6.89 | pIC50 [6]: 6.61 | pIC50 [7]: 6.34 | pIC50 [8]: 6.62 | pIC50 [9]: 7.43 | pIC50 [10]: 7.17

CN(C)CCN1C(=O)c2cccc3c2c(cc2c([N+](=O)[O-])cccc23)C1=O
pIC50 [1]: 7.30 | pIC50 [2]: 7.30 | pIC50 [3]: 6.77 | pIC50 [4]: 6.74 | pIC50 [5]: 6.82 | pIC50 [6]: 6.76 | pIC50 [7]: 6.76 | pIC50 [8]: 6.87 | pIC50 [9]: 6.81 | pIC50 [10]: 7.30

CN(C)CCN1C(=O)c2cccc3c2c(cc2c(Cl)cccc23)C1=O
pIC50 [1]: 6.29 | pIC50 [2]: 6.11 | pIC50 [3]: 7.10 | pIC50 [4]: 7.72 | pIC50 [5]: 7.22 | pIC50 [6]: 6.29 | pIC50 [7]: 6.96 | pIC50 [8]: 7.70 | pIC50 [9]: 7.66 | pIC50 [10]: 6.29

CN(C)CCN1C(=O)c2c(NC(=O)C(C)(C)C)ccc3cc4c(c(c23)C1=O)CCCC4
pIC50 [1]: 5.76 | pIC50 [2]: 5.66 | pIC50 [3]: 5.70 | pIC50 [4]: 5.89 | pIC50 [5]: 6.02 | pIC50 [6]: 5.06 | pIC50 [7]: 6.10 | pIC50 [8]: 6.12 | pIC50 [9]: 6.12 | pIC50 [10]: 6.18

CN(C)CCN1C(=O)c2cccc3c2c(cc2cccnc23)C1=O
pIC50 [1]: 7.59 | pIC50 [2]: 7.37 | pIC50 [3]: 6.40 | pIC50 [4]: 6.49 | pIC50 [5]: 6.68 | pIC50 [6]: 6.51 | pIC50 [7]: 6.43 | pIC50 [8]: 6.71 | pIC50 [9]: 6.66 | pIC50 [10]: 6.06

CN(C)CCN1C(=O)c2cc(N)cc3cc4c(c(c23)C1=O)CCCC4
pIC50 [1]: 7.59 | pIC50 [2]: 7.14 | pIC50 [3]: 6.05 | pIC50 [4]: 6.49 | pIC50 [5]: 6.62 | pIC50 [6]: 6.21 | pIC50 [7]: 5.80 | pIC50 [8]: 6.64 | pIC50 [9]: 6.77 | pIC50 [10]: 6.31

CN(C)CCN1C(=O)c2c(N)ccc3cc4c(c(c23)C1=O)CCCC4
pIC50 [1]: 8.70 | pIC50 [2]: 7.96 | pIC50 [3]: 6.96 | pIC50 [4]: 6.89 | pIC50 [5]: 6.92 | pIC50 [6]: 6.73 | pIC50 [7]: 6.35 | pIC50 [8]: 7.10 | pIC50 [9]: 7.89 | pIC50 [10]: 7.10

CN(C)CCN1C(=O)c2cccc3c2c(cc2cccc([N+](=O)[O-])c23)C1=O
pIC50 [1]: 6.30 | pIC50 [2]: 6.12 | pIC50 [3]: 6.21 | pIC50 [4]: 6.36 | pIC50 [5]: 6.44 | pIC50 [6]: 6.12 | pIC50 [7]: 5.62 | pIC50 [8]: 6.10 | pIC50 [9]: 6.02 | pIC50 [10]: 6.20

CC(=O)Nc1ccc2c3c(cc4cccnc42)C(=O)N(CCN(C)C)C(=O)c13
pIC50 [1]: 6.90 | pIC50 [2]: 6.37 | pIC50 [3]: 6.54 | pIC50 [4]: 6.57 | pIC50 [5]: 6.57 | pIC50 [6]: 6.67 | pIC50 [7]: 6.71 | pIC50 [8]: 6.89 | pIC50 [9]: 6.82 | pIC50 [10]: 6.37

CN(C)CCN1C(=O)c2cccc3cc(N)cc(c23)C1=O [AMONAFIDE]
pIC50 [9]: 5.96

CN(C)CCN1C(=O)c2cccc3cc4ccccc4c(c23)C1=O [AZONAFIDE]
pIC50 [9]: 8.00

COc1cccc2c1C(=O)c1c(O)c3c(c(O)c1C2=O)C[C@@](O)(C(=O)CO)C[C@@H]3O[C@H]1C[C@H](N)[C@H](O)[C@H](C)O1 [DOXORUBICIN]
pIC50 [9]: 7.66

O=C1c2c(O)ccc(O)c2C(=O)c2c(NCCNCCO)ccc(NCCNCCO)c21 [MITOXANTRONE]
pIC50 [2]: 8.00 | pIC50 [5]: 8.05 | pIC50 [8]: 8.10 | pIC50 [9]: 8.52 | pIC50 [10]: 8.22

Source: ChEMBL document CHEMBL1133612, “Analogues of amonafide and azonafide with novel ring systems” (J Med Chem, 2000)
